# TAAR1 agonist: human TAAR1 agonists, primary screen, Fluo-8 calcium fluorescence, CHO RD-HGA16 cells; actives 0.99% (n = 360,000); vehicle wells 0%, saturating PEA agonist 100%; Trace amine-associated receptor 1 (Homo sapiens), Q96RJ0; activation, % at 3 µM;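 active = activation above the mean activation of all test compounds in the run plus 3 SD, cut at about 38% in these data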
#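 Assay system – CHO-derived RD-HGA16 cells with stable Gα16 and human TAAR1 · Compound dosing – one-point dosing at 3 µM (nominal) · Incubation – 17-24 h seeding, 75 min 37 °C dye, 30 min RT · Measured by – kinetic Fluo-8 calcium fluorescence · Control set – DMSO vehicle as 0%, PEA at EC100 as 100% · Repeats – single well for each compound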
# TAAR1 antagonist: human TAAR1 antagonists, primary screen, Fluo-8 calcium fluorescence, CHO RD-HGA16 cells | Trace amine-associated receptor 1 (Homo sapiens), Q96RJ0 | antagonist | inhibition, % at 3 µM | actives 1.5% (n = 360,000) | AID 624466, 2012;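 active = inhibition above a per-plate cutoff, the mean inhibition of test compounds on that plate plus 3 SD, cut at about 49% in these data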;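 note: 0% = DMSO plus EC80 beta-PEA response and 100% = DMSO alone without agonist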
#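 test system = CHO RD-HGA16 cells bearing hTAAR1 | replication = singlicate | controls = DMSO-only wells and EC80 β-PEA-stimulated wells | reagent = EC80 β-phenethylamine stimulus | read-out basis = percent inhibition of PEA-evoked calcium signal, max/basal emission ratio | schedule = seeding 17-24 h prior, 75-min 37 °C, 30-min RT dye loading | signal = kinetic Fluo-8 calcium fluorescence measurement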
# OX1R antag-1: antagonists of human orexin 1 receptor (OX1R); Orexin/Hypocretin receptor type 1 (Homo sapiens), O43613; OX1R-expressing cells, FRET antagonist read-out; inhibition, % at 6.6 µM; AID 485270, 2010; actives 1.8% (n = 330,000); in the data active = inhibition mostly above about 38%, no sharp cut-off; inactive = mostly below about 40%;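 note: 0% = agonist challenge alone and 100% = reference antagonist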
# Target sequence (O43613 whole entry, looked up): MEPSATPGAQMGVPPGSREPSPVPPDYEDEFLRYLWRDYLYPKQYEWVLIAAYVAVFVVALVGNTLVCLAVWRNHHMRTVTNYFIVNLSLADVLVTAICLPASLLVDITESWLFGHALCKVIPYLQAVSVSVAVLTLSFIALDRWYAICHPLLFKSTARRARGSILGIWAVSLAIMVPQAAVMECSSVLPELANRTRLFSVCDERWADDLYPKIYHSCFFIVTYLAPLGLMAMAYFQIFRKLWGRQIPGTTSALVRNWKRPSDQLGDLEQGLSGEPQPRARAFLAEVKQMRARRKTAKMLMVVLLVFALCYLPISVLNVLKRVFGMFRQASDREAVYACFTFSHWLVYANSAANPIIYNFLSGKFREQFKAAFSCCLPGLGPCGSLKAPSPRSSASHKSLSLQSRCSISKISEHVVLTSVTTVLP
# OX1R antag-2: OX1R (HCRTR1) antagonists, primary screen, fluorescence, CHO/OX1R cells, Fluo-8 calcium, orexin A. Fluo-8 calcium fluorescence. actives 0.43% (n = 330,000). AID 434989, 2010. inhibition, % at 5 µM. Orexin/Hypocretin receptor type 1 (Homo sapiens), O43613;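 active = inhibition above its plate's threshold, mean inhibition of all tested compounds on the plate plus 3 SD, cut at about 37% in these data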;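 note: 0% = orexin A challenge wells and 100% = SB-334867-A antagonist wells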
# CHO parental Ca: ATP-evoked calcium signal inhibitors, parental CHO, primary screen, counter-screen for OX1R antagonist project, cell-based, fluorescence, Fluo-8 calcium dye | parental CHO-K1, ATP-induced calcium, Fluo-8 fluorescence | inhibition, % at 5.6 µM | actives 0.63% (n = 330,000);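 active = inhibition above that plate's mean sample inhibition plus 3 SD, cut at about 26% in these data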;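 note: 0% = ATP-challenged DMSO wells and 100% = DMSO wells without ATP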
#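 Test system: parental CHO cells; detection: calcium-sensitive Fluo-8 fluorescence; evaluation: percent inhibition of calcium signal; also added: ATP as calcium-mobilizing challenge; repeats: one well per compound; control set: ATP-challenged DMSO wells low, unchallenged DMSO wells high; compound: single nominal dose of 5.6 µM per compound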
# GPR7 antagonist: GPR7 receptor antagonists, primary screen, cell-based, fluorescence, single concentration | actives 1.1% (n = 290,000) | inhibition, % at 4.4 µM | GPR7-expressing cells, fluorescence antagonist assay | AID 1861, 2009; in the data active = inhibition above about 16%, passing the limit was not always enough;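 note: cells stimulated with the agonist NPW; 0% = agonist with vehicle and 100% = vehicle without agonist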
# Target sequence (P48145 whole entry, looked up): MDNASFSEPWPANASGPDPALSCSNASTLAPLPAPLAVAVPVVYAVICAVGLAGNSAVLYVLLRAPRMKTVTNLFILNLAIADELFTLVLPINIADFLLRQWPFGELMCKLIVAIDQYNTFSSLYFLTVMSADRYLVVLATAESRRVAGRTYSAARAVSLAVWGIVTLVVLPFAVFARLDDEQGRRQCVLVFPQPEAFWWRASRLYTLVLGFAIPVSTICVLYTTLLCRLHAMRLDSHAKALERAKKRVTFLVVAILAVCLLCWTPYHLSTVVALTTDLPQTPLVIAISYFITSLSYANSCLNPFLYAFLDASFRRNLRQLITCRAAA
# GPR7 antag cf: GPR7 receptor antagonists, confirmation, cell-based, fluorescence, single concentration. GPR7-expressing cells, calcium fluorescence antagonist mode. actives 52% (n = 2,400). shares compounds with GPR7 antagonist. AID 1952, 2009. inhibition, % at 4.4 µM; in the data active = inhibition above about 24%;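 note: stimulated with the GPR7 agonist NPW; 0% = agonist plus vehicle and 100% = vehicle alone without agonist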
# MCHR1 antagonist: MCHR1 antagonists in cells, counter-screen for GPR7 antagonist project, cell-based, fluorescence, human | shares compounds with GPR7 antagonist | actives 62% (n = 2,400) | AID 2148, 2009 | MCHR1-expressing cells, fluorescence antagonist assay | inhibition, % at 4.4 µM; in the data active = inhibition above about 22%;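 note: 0% = vehicle with agonist and 100% = vehicle without agonist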
# Active calls of the source: *; . = not tested or not shown. Compounds with a hit are over-represented: about 4.6% of the library has one in this group of screens.
SMILES,TAAR1 agonist,TAAR1 antagonist,OX1R antag-1,OX1R antag-2,CHO parental Ca,GPR7 antagonist,GPR7 antag cf,MCHR1 antagonist
c1ccc2c(-c3ccncc3)c[nH]c2c1,16.6,-3.6,21.4,11.5,-2.6,23.4*,-17.9,12.2
Cc1ccnc(NC(=O)c2cccc(NC(=O)c3ccc(Cl)cc3)c2)c1,8.7,44.1,.,.,.,.,.,.
O=C(NC1CCS(=O)(=O)C1)c1ccc(S(=O)(=O)N2CCCCC2)cc1 (stereo not drawn),6.0,5.0,25.5,-27.9,-4.9,-4.8,.,.
CSc1nsc(SC)c1C(=O)N1CCN(S(=O)(=O)c2ccc(C)cc2)C1C(C)C (stereo not drawn),9.3,49.2*,31.0,-17.2,-23.6,26.8*,16.6,45.7*
CCCCCCCCCCOC(=O)Cn1c(COc2ccccc2C)[n+](C)c2ccccc21,.,.,-0.3,53.1*,43.2*,27.9*,83.4*,87.5*
CC(Oc1ccc(NC(=O)c2ccco2)cc1)C(=O)N1c2ccccc2CC1C (stereo not drawn),0.7,-11.3,24.5,-25.2,-12.3,35.2*,13.9,19.1
O=C(O)CNC(=O)c1ccc(NC(=O)/C(=C/c2ccccc2)NC(=O)c2ccccc2)cc1,1.2,-4.5,-4.4,-20.1,0.0,-5.9,.,.
CCCOc1ccc(-c2c(C(=O)N/N=C(\C)c3ccncc3)nnn2-c2nonc2N)cc1,11.4,-5.2,13.5,-8.4,-23.2,-4.8,.,.
COc1ccc(NC(=O)CSc2nc3sc(C)cc3c(=O)n2C)cc1,-0.6,-15.5,12.4,-18.0,0.2,-6.2,.,.
COc1ccc(-c2cn(Cc3ccc4c(c3)C(=O)c3ccccc3C4=O)nn2)cc1,8.3,7.0,9.2,-4.5,-7.8,2.0,.,.
COc1ccccc1N(C(=O)CNC(=O)c1ccco1)C(C(=O)NC1CCCC1)c1ccco1 (stereo not drawn),-2.8,16.4,12.5,-19.9,5.1,24.4*,14.0,8.3
CC(=O)Oc1ccc(C(c2ccc(OC(C)=O)cc2)c2ccccn2)cc1,0.9,-11.2,4.5,-0.7,1.4,66.3*,76.2*,46.6*
COc1cc(/C=C2\N=C(c3ccccc3)OC2=O)ccc1OC(C)=O,3.6,7.3,19.3,-10.5,-15.9,25.0*,-6.4,7.1
O=C(Oc1ccc2cc(Br)ccc2c1)c1cccnc1,13.9,-15.5,3.2,-8.5,-6.7,7.3,.,.
COc1cc(CNc2ccccc2Oc2cc(=O)n(C)c(=O)n2C)cc(OC)c1OC,3.2,8.3,16.3,-17.0,-6.9,37.0*,24.9*,24.4*
CN(C)S(=O)(=O)Oc1ccsc1C(=O)Nc1ccc(Cl)c(Cl)c1,16.1,23.3,7.3,-8.8,-18.8,27.8*,21.4,58.1*
COCCn1c(C)cc(C(=O)CSc2nc3ccccc3c(=O)[nH]2)c1C,18.1,45.1,15.8,14.3,3.3,3.1,.,.
O=S(=O)(Nc1ccc(-c2cn3c(n2)SCC3)cc1)c1cc(F)ccc1F,0.9,-3.0,.,.,.,.,.,.
COc1ccccc1N1CCN(S(=O)(=O)c2ccc3c(c2)oc(=O)n3C)CC1,2.2,-1.2,12.0,-8.9,-0.8,29.9*,3.7,-1.7
COc1cccc(CN2CCC(N(CCc3ccccc3)Cc3ccccc3)CC2)c1OC,4.3,4.8,4.6,-33.0,-19.2,23.2*,35.0*,40.5*
CCC1CCCCN1C(=O)CCCOc1ccccc1 (stereo not drawn),2.2,7.1,5.0,-18.3,-22.5,-3.0,.,.
Cc1ccc(-c2noc(CCC(=O)NCCCN3CCN(c4ccc(F)cc4)CC3)n2)cc1,12.2,10.2,9.1,9.3,9.8,5.3,.,.
COc1ccc(CCN(C)CCc2ccc(OC)c(OC)c2)cc1OC,2.4,-15.2,14.6,-11.5,-10.4,.,.,.
CCOCCCn1c(SCC(=O)Nc2ccccc2)nc2ccccc2c1=O,6.2,-0.6,8.9,-31.8,-18.9,-13.5,.,.
O=C(NCc1ccc2c(c1)OCO2)C(=O)NCC1OCCN1S(=O)(=O)c1ccc(Br)cc1 (stereo not drawn),3.2,1.5,7.1,-3.0,-10.5,28.7*,22.0,39.9*
SMILES,TAAR1 agonist,TAAR1 antagonist,OX1R antag-1,OX1R antag-2,CHO parental Ca,GPR7 antagonist,GPR7 antag cf,MCHR1 antagonist
CCCCSc1nnc(CNC(=O)C23CC4CC(CC(C4)C2)C3)n1Cc1ccccc1,6.1,-21.1,9.2,-34.8,-16.9,0.4,.,.
Cc1nc(N2CCN(c3ccccn3)CC2)c2c(C)c(C(=O)Nc3ccc(Cl)cc3)sc2n1,4.1,-22.4,5.7,-12.6,-2.2,-5.4,.,.
COCCN(C(=O)COC(=O)Cc1coc2cc3c(cc12)CCC3)c1c(N)n(Cc2ccccc2)c(=O)[nH]c1=O,2.2,-9.6,12.7,-22.7,-27.9,.,.,.
O=C(c1ccccc1F)N1CCN(c2cccc(C(F)(F)F)c2)CC1,2.9,2.7,2.8,-35.2,-18.2,22.7*,9.8,6.9
Nc1ccccc1-c1nc2ccccc2c(=O)o1,0.0,-14.2,14.7,-1.9,-3.9,49.2*,7.6,18.2
O=C(C(Cc1ccccc1)n1cccc1)N1CCN(Cc2ccccc2)CC1 (stereo not drawn),.,.,17.2,-46.2,-14.9,24.8*,20.9,11.6
Cc1nc(CC(C)C)cc(C(=O)N2CCCC(CNS(=O)(=O)c3cccs3)C2)n1 (stereo not drawn),7.7,-22.8,24.0,-11.7,-11.6,-8.5,.,.
COC(=O)C1CCN(C(=O)COC(=O)CNS(=O)(=O)c2ccc(SC)c([N+](=O)[O-])c2)CC1,-0.4,-10.7,48.7,-23.9,-5.2,.,.,.
O=C(Nc1ccsc1C(=O)O)c1ccc(Cl)cc1,-2.1,-18.6,-3.7,-3.9,-7.1,46.0*,3.2,5.2
N#Cc1ccc(CSc2nnc(Cc3cccs3)n2Cc2ccco2)cc1,.,.,22.8,-2.0,1.6,24.6*,27.8*,20.3

# Screening results (PubChem)
